# Results as given in ChEMBL document CHEMBL5154665, “Design, synthesis, biochemical evaluation, radiolabeling and in vivo imaging with high affinity class-IIa histone deacetylase inhibitor for molecular imaging and targeted therapy” (Eur J Med Chem, 2022).
# Key:
# [1] = target: T1, Polyamine deacetylase HDAC10 (Homo sapiens, UniProt Q969S8); test: Inhibition of recombinant human HDAC10 using fluorogenic substrate by fluorescence microplate reader assay
# T1 sequence (Q969S8 whole entry): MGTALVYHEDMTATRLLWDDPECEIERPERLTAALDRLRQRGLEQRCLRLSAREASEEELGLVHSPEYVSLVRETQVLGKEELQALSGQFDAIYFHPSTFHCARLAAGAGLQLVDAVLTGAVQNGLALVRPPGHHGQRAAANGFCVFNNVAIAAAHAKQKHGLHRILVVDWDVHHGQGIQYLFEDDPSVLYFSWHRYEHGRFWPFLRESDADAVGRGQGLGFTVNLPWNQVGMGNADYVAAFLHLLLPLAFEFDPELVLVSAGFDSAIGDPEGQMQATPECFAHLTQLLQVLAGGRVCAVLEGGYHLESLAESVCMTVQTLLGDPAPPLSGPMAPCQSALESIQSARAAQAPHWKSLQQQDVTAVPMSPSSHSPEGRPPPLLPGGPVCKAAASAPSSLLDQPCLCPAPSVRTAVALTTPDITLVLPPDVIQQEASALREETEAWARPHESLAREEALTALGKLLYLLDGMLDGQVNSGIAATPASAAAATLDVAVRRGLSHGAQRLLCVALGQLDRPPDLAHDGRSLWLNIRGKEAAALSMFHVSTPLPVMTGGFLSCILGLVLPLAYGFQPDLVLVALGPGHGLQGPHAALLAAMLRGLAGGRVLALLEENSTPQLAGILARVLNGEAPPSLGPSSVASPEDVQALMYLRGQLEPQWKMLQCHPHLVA
# Procedure, shortened: (§1)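 Recombinant human HDAC isoforms were tested at 9 inhibitor dilutions in commercial fluorogenic enzyme kits, per the manufacturer's protocol. For class IIa enzymes, deacetylation of a TFA-lysine substrate lets trypsin release a fluorophore, read on a microplate reader. IC50 came from a nonlinear fit of % HDAC activity inhibition against compound concentration.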
# [2] = target: T2, Protein deacetylase HDAC6 (Homo sapiens, UniProt Q9UBN7); test: Inhibition of recombinant human HDAC6 using fluorogenic substrate by fluorescence microplate reader assay; procedure, shortened: as §1
# T2 sequence (Q9UBN7 whole entry): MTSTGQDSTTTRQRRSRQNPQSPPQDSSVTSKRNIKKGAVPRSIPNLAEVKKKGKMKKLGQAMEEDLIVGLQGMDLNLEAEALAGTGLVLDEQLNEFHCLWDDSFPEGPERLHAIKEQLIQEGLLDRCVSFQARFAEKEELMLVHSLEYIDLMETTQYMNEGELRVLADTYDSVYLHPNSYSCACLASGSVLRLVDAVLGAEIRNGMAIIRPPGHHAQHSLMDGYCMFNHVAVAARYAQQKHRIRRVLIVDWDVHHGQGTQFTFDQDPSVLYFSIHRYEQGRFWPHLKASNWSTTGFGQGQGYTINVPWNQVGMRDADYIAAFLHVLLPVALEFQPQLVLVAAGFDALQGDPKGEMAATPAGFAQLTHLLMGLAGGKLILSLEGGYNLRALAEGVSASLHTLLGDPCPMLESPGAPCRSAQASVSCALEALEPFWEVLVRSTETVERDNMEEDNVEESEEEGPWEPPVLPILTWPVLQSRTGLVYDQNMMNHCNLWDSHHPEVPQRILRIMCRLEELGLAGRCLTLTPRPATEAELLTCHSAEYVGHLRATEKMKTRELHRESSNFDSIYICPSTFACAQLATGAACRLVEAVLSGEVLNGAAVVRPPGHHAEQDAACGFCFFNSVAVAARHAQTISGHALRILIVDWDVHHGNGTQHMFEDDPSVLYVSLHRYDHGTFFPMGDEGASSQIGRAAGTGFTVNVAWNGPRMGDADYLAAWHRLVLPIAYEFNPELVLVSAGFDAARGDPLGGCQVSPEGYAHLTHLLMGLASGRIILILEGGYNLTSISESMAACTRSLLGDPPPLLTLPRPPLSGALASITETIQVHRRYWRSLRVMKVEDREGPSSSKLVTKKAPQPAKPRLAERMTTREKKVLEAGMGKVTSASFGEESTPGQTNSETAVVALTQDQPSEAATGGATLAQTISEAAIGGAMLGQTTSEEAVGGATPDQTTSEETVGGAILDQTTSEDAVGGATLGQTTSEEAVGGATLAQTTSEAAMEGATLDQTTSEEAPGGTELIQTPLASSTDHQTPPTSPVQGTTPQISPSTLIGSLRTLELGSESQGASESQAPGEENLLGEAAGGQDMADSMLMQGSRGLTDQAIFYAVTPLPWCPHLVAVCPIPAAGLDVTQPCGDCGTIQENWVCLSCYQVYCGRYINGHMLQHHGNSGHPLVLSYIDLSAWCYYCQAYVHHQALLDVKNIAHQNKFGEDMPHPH
# [3] = target: Histone deacetylase 4 (Homo sapiens, UniProt P56524); test: Inhibition of recombinant human HDAC4 using fluorogenic substrate by fluorescence microplate reader assay; procedure, shortened: as §1
# Histone deacetylase 4, sequence (P56524 whole entry): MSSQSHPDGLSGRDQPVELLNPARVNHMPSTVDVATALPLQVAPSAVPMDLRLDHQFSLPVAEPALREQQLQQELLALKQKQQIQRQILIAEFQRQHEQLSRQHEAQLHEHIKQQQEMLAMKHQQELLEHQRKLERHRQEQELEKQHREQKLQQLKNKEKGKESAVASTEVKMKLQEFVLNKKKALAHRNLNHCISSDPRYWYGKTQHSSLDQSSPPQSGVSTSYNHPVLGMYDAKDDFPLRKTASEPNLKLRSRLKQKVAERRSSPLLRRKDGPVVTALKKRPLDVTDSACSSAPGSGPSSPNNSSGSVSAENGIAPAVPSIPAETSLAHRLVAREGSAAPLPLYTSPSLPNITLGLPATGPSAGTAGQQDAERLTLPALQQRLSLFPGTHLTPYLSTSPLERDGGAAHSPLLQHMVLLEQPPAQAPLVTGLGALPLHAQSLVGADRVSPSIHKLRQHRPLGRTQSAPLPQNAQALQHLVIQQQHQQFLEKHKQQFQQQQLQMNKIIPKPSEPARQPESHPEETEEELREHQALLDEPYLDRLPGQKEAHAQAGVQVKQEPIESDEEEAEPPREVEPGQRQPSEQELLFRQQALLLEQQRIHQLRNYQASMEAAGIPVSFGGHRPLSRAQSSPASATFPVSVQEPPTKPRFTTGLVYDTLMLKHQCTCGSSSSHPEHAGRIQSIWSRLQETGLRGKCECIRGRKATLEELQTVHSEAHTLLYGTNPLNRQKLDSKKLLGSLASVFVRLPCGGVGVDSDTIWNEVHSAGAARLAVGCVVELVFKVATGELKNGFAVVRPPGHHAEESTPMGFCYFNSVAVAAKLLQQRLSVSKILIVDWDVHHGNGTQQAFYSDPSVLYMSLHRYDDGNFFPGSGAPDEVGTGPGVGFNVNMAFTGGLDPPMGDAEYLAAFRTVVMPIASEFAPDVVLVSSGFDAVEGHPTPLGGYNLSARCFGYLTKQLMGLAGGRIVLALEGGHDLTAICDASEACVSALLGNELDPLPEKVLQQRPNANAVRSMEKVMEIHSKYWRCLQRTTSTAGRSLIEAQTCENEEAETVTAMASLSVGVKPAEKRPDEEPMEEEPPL
# [4] = target: Histone deacetylase 9 (Homo sapiens, UniProt Q9UKV0); test: Inhibition of recombinant human HDAC9 using fluorogenic substrate by fluorescence microplate reader assay; procedure, shortened: as §1
# Histone deacetylase 9, sequence (Q9UKV0 whole entry): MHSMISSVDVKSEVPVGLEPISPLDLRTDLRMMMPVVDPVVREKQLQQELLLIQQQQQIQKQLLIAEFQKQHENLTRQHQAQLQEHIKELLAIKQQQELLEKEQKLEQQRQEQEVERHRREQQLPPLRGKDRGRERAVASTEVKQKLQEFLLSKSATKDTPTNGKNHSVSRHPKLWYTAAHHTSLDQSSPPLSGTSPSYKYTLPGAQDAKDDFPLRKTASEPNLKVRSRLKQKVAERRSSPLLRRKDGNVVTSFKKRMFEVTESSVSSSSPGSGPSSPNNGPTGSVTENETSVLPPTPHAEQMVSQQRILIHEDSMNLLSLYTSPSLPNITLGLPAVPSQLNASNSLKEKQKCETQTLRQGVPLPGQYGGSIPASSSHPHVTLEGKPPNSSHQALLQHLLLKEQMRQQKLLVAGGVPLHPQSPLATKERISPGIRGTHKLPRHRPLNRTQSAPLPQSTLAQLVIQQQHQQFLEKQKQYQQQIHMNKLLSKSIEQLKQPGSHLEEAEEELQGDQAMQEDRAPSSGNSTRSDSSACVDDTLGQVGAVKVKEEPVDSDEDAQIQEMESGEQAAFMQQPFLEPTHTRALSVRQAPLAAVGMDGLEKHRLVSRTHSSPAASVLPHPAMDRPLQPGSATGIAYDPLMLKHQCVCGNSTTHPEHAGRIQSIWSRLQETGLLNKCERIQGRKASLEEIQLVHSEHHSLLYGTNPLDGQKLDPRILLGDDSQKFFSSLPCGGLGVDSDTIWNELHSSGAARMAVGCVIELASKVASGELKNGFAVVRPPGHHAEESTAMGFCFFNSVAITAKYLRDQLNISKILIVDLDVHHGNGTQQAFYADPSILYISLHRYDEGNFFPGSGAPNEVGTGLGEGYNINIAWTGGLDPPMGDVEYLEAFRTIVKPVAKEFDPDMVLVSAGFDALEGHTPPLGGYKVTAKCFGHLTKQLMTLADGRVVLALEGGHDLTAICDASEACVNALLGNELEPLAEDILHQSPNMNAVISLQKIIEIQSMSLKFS
# [5] = target: Histone deacetylase 5 (Homo sapiens, UniProt Q9UQL6); test: Inhibition of recombinant human HDAC5 using fluorogenic substrate by fluorescence microplate reader assay; procedure, shortened: as §1
# Histone deacetylase 5, sequence (Q9UQL6 whole entry): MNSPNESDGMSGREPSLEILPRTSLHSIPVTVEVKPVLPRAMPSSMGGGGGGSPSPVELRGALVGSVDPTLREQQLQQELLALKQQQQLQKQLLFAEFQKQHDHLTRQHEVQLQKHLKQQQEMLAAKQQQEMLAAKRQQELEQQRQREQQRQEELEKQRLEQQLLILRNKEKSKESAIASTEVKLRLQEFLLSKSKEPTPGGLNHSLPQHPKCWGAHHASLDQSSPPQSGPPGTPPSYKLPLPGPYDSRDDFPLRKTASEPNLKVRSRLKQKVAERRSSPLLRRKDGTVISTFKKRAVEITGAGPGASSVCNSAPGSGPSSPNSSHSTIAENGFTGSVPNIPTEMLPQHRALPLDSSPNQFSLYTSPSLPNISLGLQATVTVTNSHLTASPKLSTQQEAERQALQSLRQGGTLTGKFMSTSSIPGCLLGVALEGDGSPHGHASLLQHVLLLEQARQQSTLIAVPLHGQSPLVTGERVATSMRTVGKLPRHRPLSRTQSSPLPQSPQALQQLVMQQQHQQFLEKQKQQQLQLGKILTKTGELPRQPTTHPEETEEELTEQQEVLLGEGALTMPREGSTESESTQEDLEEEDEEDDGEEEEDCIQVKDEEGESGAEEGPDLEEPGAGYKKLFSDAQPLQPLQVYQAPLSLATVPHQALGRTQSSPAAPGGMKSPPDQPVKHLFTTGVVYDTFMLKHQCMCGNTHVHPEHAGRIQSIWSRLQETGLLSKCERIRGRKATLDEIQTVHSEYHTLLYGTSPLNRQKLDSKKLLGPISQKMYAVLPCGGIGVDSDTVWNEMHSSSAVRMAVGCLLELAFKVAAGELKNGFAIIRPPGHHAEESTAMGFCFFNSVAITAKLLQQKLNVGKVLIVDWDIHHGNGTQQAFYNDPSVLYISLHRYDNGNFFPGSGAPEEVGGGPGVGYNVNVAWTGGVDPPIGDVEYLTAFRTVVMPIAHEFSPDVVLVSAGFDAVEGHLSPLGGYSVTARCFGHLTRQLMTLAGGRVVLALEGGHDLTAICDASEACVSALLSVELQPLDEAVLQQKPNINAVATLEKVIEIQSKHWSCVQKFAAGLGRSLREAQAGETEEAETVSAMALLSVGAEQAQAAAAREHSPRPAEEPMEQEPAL
# [6] = target: Histone deacetylase 2 (Homo sapiens, UniProt Q92769); test: Inhibition of recombinant human HDAC2 using fluorogenic substrate by fluorescence microplate reader assay; procedure, shortened: as §1
# Histone deacetylase 2, sequence (Q92769 whole entry): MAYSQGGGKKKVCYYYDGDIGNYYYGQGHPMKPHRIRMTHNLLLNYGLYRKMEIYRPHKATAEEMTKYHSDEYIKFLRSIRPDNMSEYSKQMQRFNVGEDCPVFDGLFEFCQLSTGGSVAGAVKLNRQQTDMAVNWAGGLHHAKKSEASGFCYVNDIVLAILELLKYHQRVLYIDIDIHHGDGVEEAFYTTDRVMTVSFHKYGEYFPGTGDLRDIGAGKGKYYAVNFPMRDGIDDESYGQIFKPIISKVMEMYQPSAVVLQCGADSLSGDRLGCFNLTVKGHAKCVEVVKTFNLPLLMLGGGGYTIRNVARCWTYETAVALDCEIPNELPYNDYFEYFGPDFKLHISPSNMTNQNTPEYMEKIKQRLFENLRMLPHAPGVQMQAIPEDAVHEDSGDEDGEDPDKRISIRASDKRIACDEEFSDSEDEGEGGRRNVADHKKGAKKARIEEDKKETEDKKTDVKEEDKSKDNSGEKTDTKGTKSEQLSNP
# [7] = Inhibition of HDAC class 2b in human HT-29 cells using Boc-Lys-Ac as substrate incubated for 3 hrs by microplate reader assay; assay type: cell-based; details: HT-29, 3 h
# [8] = target: T3, Histone deacetylase 8 (Homo sapiens, UniProt Q9BY41); test: Inhibition of recombinant human HDAC8 using fluorogenic substrate by fluorescence microplate reader assay; procedure, shortened: as §1
# T3 sequence (Q9BY41 whole entry): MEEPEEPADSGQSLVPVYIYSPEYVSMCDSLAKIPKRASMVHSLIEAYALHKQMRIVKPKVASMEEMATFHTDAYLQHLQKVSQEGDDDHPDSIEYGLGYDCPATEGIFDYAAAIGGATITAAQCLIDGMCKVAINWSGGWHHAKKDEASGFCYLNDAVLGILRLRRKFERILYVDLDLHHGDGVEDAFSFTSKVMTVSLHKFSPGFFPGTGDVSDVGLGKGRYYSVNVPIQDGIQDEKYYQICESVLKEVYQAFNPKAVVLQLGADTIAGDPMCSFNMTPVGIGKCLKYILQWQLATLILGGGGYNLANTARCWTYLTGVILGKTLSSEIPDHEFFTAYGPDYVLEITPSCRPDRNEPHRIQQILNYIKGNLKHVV
# [9] = target: T4, Histone deacetylase 11 (Homo sapiens, UniProt Q96DB2); test: Inhibition of recombinant human HDAC11 using fluorogenic substrate by fluorescence microplate reader assay; procedure, shortened: as §1
# T4 sequence (Q96DB2 whole entry): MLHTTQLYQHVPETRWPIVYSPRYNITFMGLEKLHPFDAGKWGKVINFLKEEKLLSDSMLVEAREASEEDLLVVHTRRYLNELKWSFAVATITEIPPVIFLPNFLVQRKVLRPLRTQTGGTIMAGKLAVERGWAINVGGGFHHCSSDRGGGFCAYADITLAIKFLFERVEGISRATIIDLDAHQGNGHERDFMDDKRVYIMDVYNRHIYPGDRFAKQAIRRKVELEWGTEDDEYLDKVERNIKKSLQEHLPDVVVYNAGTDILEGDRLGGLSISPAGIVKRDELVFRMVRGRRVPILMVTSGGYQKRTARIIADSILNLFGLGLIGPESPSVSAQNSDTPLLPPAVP
# [10] = target: Histone deacetylase 1 (Homo sapiens, UniProt Q13547); test: Inhibition of recombinant human HDAC1 using fluorogenic substrate by fluorescence microplate reader assay; procedure, shortened: as §1
# Histone deacetylase 1, sequence (Q13547 whole entry): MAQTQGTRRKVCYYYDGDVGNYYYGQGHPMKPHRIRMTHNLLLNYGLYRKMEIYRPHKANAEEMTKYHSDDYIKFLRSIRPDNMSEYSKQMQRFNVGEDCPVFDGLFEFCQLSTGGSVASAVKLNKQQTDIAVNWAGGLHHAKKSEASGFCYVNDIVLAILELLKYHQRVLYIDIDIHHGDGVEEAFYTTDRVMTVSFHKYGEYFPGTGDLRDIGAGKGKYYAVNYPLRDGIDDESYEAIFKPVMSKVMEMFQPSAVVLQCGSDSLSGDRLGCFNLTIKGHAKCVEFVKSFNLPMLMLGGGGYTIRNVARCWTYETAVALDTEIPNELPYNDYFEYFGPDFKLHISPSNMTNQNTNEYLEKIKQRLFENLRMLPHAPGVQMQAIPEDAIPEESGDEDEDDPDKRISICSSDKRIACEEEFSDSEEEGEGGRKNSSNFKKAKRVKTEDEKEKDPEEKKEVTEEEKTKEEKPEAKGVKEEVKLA
# [11] = target: Class 1 histone deacetylase (Homo sapiens, UniProt Q13547+O15379+Q92769+Q9BY41); test: Inhibition of HDAC class 1 in human HT-29 cells using Boc-Lys-Ac as substrate incubated for 3 hrs by microplate reader assay; assay type: cell-based
# [12] = target: Histone deacetylase 3 (Homo sapiens, UniProt O15379); test: Inhibition of recombinant human HDAC3 using fluorogenic substrate by fluorescence microplate reader assay; procedure, shortened: as §1
# Histone deacetylase 3, sequence (O15379 whole entry): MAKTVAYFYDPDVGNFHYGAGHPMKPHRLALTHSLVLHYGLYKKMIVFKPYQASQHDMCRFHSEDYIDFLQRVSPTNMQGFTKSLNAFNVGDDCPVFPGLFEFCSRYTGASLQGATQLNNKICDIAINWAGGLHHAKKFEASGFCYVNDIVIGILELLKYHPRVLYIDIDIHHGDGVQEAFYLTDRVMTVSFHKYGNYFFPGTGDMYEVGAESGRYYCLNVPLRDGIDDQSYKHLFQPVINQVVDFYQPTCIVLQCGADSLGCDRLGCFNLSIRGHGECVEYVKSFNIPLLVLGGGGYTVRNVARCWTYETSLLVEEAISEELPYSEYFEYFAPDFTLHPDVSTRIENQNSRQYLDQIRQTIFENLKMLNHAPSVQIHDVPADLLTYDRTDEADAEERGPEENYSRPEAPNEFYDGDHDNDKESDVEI
# [13] = Inhibition of HDAC class 2a in human HT-29 cells using Boc-Lys-TFA as substrate incubated for 3 hrs by microplate reader assay; assay type: cell-based; details: HT-29, 3 h
Structure (SMILES),IC50 [7],IC50 [11],IC50 [13],also measured
C[C@H](CN(C)Cc1ccccc1)NC(=O)c1ccc(-c2noc(C(F)(F)F)n2)cc1,> 15 µM,> 15 µM,46 nM,IC50 [1]: > 600 nM; IC50 [2]: > 600 nM; IC50 [3]: 0.08 nM; IC50 [4]: 0.9 nM; IC50 [5]: 1.2 nM; IC50 [6]: > 600 nM; IC50 [8]: > 600 nM; IC50 [9]: > 600 nM; IC50 [10]: > 600 nM; IC50 [12]: > 600 nM
CC(C)(CNC(=O)c1ccc(-c2noc(C(F)(F)F)n2)cc1)c1coc(-c2ccccc2)n1,> 15 µM,> 15 µM,> 5000 nM,–
C[C@H](CN(C)Cc1ccccc1)NC(=O)c1ccc(-c2noc(C(F)(F)Cl)n2)cc1,> 2 µM,> 2 µM,> 2000 nM,–
C[C@H](CN(C)Cc1ccc(F)cc1)NC(=O)c1ccc(-c2noc(C(F)(F)F)n2)cc1,> 15 µM,> 15 µM,59 nM,–
C[C@@H](NC(=O)c1ccc(-c2noc(C(F)(F)F)n2)cc1)C(=O)NCc1ccccc1,> 15 µM,> 15 µM,953 nM,–
COC[C@@H](NC(=O)c1ccc(-c2noc(C(F)(F)F)n2)cc1)C(=O)NCc1ccc(F)cc1,> 15 µM,> 15 µM,233 nM,–
C[C@H](CN(C)Cc1ccccc1)NC(=O)c1ccc(-c2noc(C(F)(F)F)n2)nc1,> 50 µM,> 50 µM,147 nM,–
COC[C@@H](NC(=O)c1ccc(-c2noc(C(F)(F)F)n2)cc1)C(=O)NCc1ccccc1,> 15 µM,> 15 µM,537 nM,–
CN(Cc1ccccc1)C(=O)C(C)(C)CNC(=O)c1cccc(-c2noc(C(F)(F)F)n2)c1,> 50 µM,> 50 µM,> 50000 nM,–
CC(C)(CNC(=O)c1ccc(-c2noc(C(F)(F)F)n2)cc1)C(=O)NCc1ccccc1,> 15 µM,> 15 µM,768 nM,–
C[C@H](CN(C)Cc1ccccc1)NC(=O)c1cccc(-c2noc(C(F)(F)F)n2)c1,> 50 µM,> 50 µM,> 50000 nM,–
COC[C@@H](NC(=O)c1ccc(-c2noc(C(F)(F)F)n2)nc1)C(=O)NCc1ccccc1,> 15 µM,> 15 µM,1710 nM,–
CC(CN(C)Cc1ccccc1)NC(=O)c1ccc(-c2noc(C(F)(F)F)n2)cc1 (stereo unspecified),> 50 µM,> 50 µM,395 nM,–
CN(Cc1ccccc1)C(=O)CCNC(=O)c1ccc(-c2noc(C(F)(F)F)n2)cc1,> 15 µM,> 15 µM,905 nM,–
CN(Cc1ccccc1)C(=O)C(C)(C)CNC(=O)c1ccc(-c2noc(C(F)(F)F)n2)cc1,> 15 µM,> 15 µM,933 nM,–
CN(Cc1ccccc1)C(=O)CCNC(=O)c1cccc(-c2noc(C(F)(F)F)n2)c1,> 50 µM,> 50 µM,> 50000 nM,–
C[C@H](CN(C)Cc1ccccc1)NC(=O)c1ccc(-c2noc(C(F)(F)Br)n2)cc1,> 5 µM,> 5 µM,> 5000 nM,–
